Source: publication PMC3086726 (Nuclear medicine and biology, 2010)
Like-named read-outs stand apart in the source and are kept apart here.

Experiments:
[1] = format: in vitro ADME; details: mouse, serum, pH 7.4
[2] = mouse, cited from earlier work
[3] = Stability of 99mTc-cyclized analogues to cysteine challenge; format: physicochemical; details: pH 7.4, 37 °C
[4] = In vitro stability of 99mTc-cyclized analogues in PBS; format: physicochemical; details: pH 7.4, 37 °C
Summary of the method: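 Test peptides were labelled with 99mTc by exchange from 99mTc-glucoheptonate (pH 7.9–8.1, 60 °C, 30 min), purified by radio-RP-HPLC, mixed with gentisic acid and evaporated. They were diluted in PBS or 1 mM cysteine, adjusted to pH 7.4 and incubated at 37 °C. Aliquots at 1, 2, 4 and 24 h were analysed by RP-HPLC for % intact. Replicate measurements used radio-TLC on C18 (10% ammonium acetate; 1:1 TFA-water/acetonitrile).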

^99mTc-Tyr^3-octreotate [99mTc-TATE]
percent intact 99mTc-analogue post purification ([1]; 1 h): 97.4 ± 1.9% | percent intact 99mTc-analogue post purification ([1]; 2 h): 97.1 ± 1.5% | percent intact 99mTc-analogue post purification ([1]; 4 h): 95.2 ± 1.7% | percent intact 99mTc-analogue post purification ([1]; 24 h): 57.6 ± 7.5% | In vivo biodistribution, Adrenals ([2]; 4 h): 0.14 ± 0.06 %ID/g | In vivo biodistribution, Blood ([2]; 4 h): 0.44 ± 0.05 %ID/g | In vivo biodistribution, Kidney ([2]; 4 h): 1.37 ± 0.29 %ID/g | In vivo biodistribution, Lg. Int ([2]; 4 h): 60.20 ± 6.39 %ID/g | In vivo biodistribution, Liver ([2]; 4 h): 0.66 ± 0.03 %ID/g | In vivo biodistribution, Muscle ([2]; 4 h): 0.05 ± 0.01 %ID/g | In vivo biodistribution, Pancreas ([2]; 4 h): 0.19 ± 0.06 %ID/g | In vivo biodistribution, Sm. lnt ([2]; 4 h): 2.08 ± 1.08 %ID/g | In vivo biodistribution, Spleen ([2]; 4 h): 0.20 ± 0.02 %ID/g | In vivo biodistribution, Stomach ([2]; 4 h): 4.82 ± 0.95 %ID/g | In vivo biodistribution, Adrenals ([2]; 24 h): 0.01 ± 0.01 %ID/g | In vivo biodistribution, Blood ([2]; 24 h): 0.05 ± 0.01 %ID/g | In vivo biodistribution, Kidney ([2]; 24 h): 0.60 ± 0.05 %ID/g | In vivo biodistribution, Lg. Int ([2]; 24 h): 0.59 ± 0.24 %ID/g | In vivo biodistribution, Liver ([2]; 24 h): 0.22 ± 0.03 %ID/g | In vivo biodistribution, Muscle ([2]; 24 h): 0.01 ± 0.01 %ID/g | In vivo biodistribution, Pancreas ([2]; 24 h): 0.03 ± 0.01 %ID/g | In vivo biodistribution, Sm. lnt ([2]; 24 h): 0.19 ± 0.01 %ID/g | In vivo biodistribution, Spleen ([2]; 24 h): 0.05 ± 0.01 %ID/g | In vivo biodistribution, Stomach ([2]; 24 h): 0.69 ± 0.23 %ID/g | percent intact 99mTc-analogue post purification ([3]; 1 mM Cys, 1 h): 95.8 ± 2.4% | percent intact 99mTc-analogue post purification ([3]; 1 mM Cys, 2 h): 85.3 ± 4.0% | percent intact 99mTc-analogue post purification ([3]; 1 mM Cys, 4 h): 77.8 ± 3.3% | percent intact 99mTc-analogue post purification ([3]; 1 mM Cys, 24 h): 45.0 ± 5.8% | percent intact 99mTc-analogue post purification ([3]; 10 mM Cys, 1 h): 63.9 ± 4.1% | percent intact 99mTc-analogue post purification ([3]; 10 mM Cys, 2 h): 53.3 ± 3.5% | percent intact 99mTc-analogue post purification ([3]; 10 mM Cys, 4 h): 42.5 ± 5.6% | percent intact 99mTc-analogue post purification ([3]; 10 mM Cys, 24 h): 15.0 ± 8.3% | percent intact 99mTc-analogue post purification ([4]; 1 h): 86.2 ± 5.4% | percent intact 99mTc-analogue post purification ([4]; 2 h): 73.7 ± 4.3% | percent intact 99mTc-analogue post purification ([4]; 4 h): 60.4 ± 1.8% | percent intact 99mTc-analogue post purification ([4]; 24 h): 37.9 ± 7.7%
